Measured values taken from ChEMBL document CHEMBL3091449, “Synthesis and antimicrobial profile of N-substituted imidazolium oximes and their monoquaternary salts against multidrug resistant bacteria” (2013).
In brackets after ≈: the same amount, converted by molar mass.

Key:
Type in all cases: functional
Aeromonas hydrophila [1] = test: Antibacterial activity against Aeromonas hydrophila FNSST 014 after 18 to 24 hrs by two-fold broth microdilution assay
Method in brief: (§1)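 CLSI two-fold broth microdilution was used. Compounds were dissolved in DMSO, brought to 10 mg/mL in medium, then serially diluted in Mueller Hinton broth over 400–0.09 µg/mL. Overnight MHB cultures were diluted to 10^6 CFU/mL, and 10 µL was added per well. Plates were incubated 18–24 h at 37 °C, then 0.2 mg/mL INT was added for 30 min at 37 °C. MIC was the lowest concentration with no visible growth or pink colour, triplicate.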

Pseudomonas aeruginosa [2] = test: Antibacterial activity against Pseudomonas aeruginosa FNSST 982 after 18 to 24 hrs by two-fold broth microdilution assay; method in brief: as §1
Klebsiella pneumoniae [3] = test: Antibacterial activity against Klebsiella pneumoniae FNSST 011 after 18 to 24 hrs by two-fold broth microdilution assay; method in brief: as §1
Escherichia coli [4] = test: Antibacterial activity against Escherichia coli FNSST 982 after 18 to 24 hrs by two-fold broth microdilution assay; method in brief: as §1
Clostridium perfringens [5] = test: Antibacterial activity against Clostridium perfringens FNSST 4999 after 18 to 24 hrs by two-fold broth microdilution assay
Method in brief: (§2)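 CLSI two-fold broth microdilution. Compounds dissolved in DMSO, 10 mg/mL stock, serially diluted to 400–0.09 µg/mL in Mueller Hinton broth. Wells inoculated with 10^6 CFU/mL bacteria and incubated 18–24 h at 37 °C. 0.2 mg/mL INT added for 30 min. MIC taken as the lowest concentration with no visible growth or pink colour. Triplicate.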

Staphylococcus aureus [6] = test: Antibacterial activity against Staphylococcus aureus ATCC 25923 after 18 to 24 hrs by two-fold broth microdilution assay; method in brief: as §1
Enterococcus faecalis [7] = test: Antibacterial activity against Enterococcus faecalis ATCC 29212 after 18 to 24 hrs by two-fold broth microdilution assay; method in brief: as §1
Bacillus cereus [8] = test: Antibacterial activity against Bacillus cereus ATCC 11778 after 18 to 24 hrs by two-fold broth microdilution assay; method in brief: as §1
Aspergillus fumigatus = test: Antifungal activity against Aspergillus fumigatus FNSST 3833 assessed as diameter of zone of inhibition at 250 ug/disc after 72 hrs by disc diffusion method; details: FNSST 3833, 72 h, read-out: DIZ
Method in brief: (§3)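 Fungi were grown overnight at 30 °C in Sabouraud dextrose broth to 10^4 cfu/mL, and 100 µL was spread on Sabouraud dextrose agar. 6 mm discs carried 250 µg (25 µL of a 10 mg/mL stock in 96% ethanol), with ethanol as the negative control. Incubation was at 30 °C for 48 h (yeast) or 72 h (molds). Zone diameter was read including the disc, in triplicate, mean ± SE.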

Talaromyces funiculosus = test: Antifungal activity against Penicillium funiculosum FNSST 3724 assessed as diameter of zone of inhibition at 250 ug/disc after 72 hrs by disc diffusion method; details: FNSST 3724, 72 h, read-out: DIZ; method in brief: as §3
Aeromonas hydrophila [9] = test: Antibacterial activity against Aeromonas hydrophila FNSST 014 assessed as diameter of zone of inhibition at 250 ug/disc after 24 hrs by disc diffusion method; details: FNSST 014, 24 h, read-out: DIZ
Method in brief: (§4)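 Bacteria were grown overnight at 37 °C in TSB to about 10^6 cfu/mL, and 100 µL was spread on Mueller Hinton agar. Sterile 6 mm discs were each loaded with 25 µL of a 10 mg/mL stock in 96% ethanol, giving 250 µg/disc. Ethanol served as the negative control. Plates were incubated 24 h at 37 °C. Inhibition zone diameter was measured including the disc, in triplicate, as mean ± SE.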

Pseudomonas aeruginosa [10] = test: Antibacterial activity against Pseudomonas aeruginosa FNSST 982 assessed as diameter of zone of inhibition at 250 ug/disc after 24 hrs by disc diffusion method; details: FNSST 982, 24 h, read-out: DIZ; method in brief: as §4
Klebsiella pneumoniae [11] = test: Antibacterial activity against Klebsiella pneumoniae FNSST 011 assessed as diameter of zone of inhibition at 250 ug/disc after 24 hrs by disc diffusion method; details: FNSST 011, 24 h, read-out: DIZ; method in brief: as §4
Escherichia coli [12] = test: Antibacterial activity against Escherichia coli FNSST 982 assessed as diameter of zone of inhibition at 250 ug/disc after 24 hrs by disc diffusion method; details: FNSST 982, 24 h, read-out: DIZ; method in brief: as §4
Clostridium perfringens [13] = test: Antibacterial activity against Clostridium perfringens FNSST 4999 assessed as diameter of zone of inhibition at 250 ug/disc after 24 hrs by disc diffusion method; details: FNSST 4999, 24 h, read-out: DIZ
Method in brief: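 Disc diffusion per CLSI: 100 µL of 10^6 cfu/mL bacterial suspension spread on Mueller Hinton agar. 6 mm discs loaded with 25 µL of 10 mg/mL compound stock in 96% ethanol (250 µg/disc); ethanol as negative control. Incubated 24 h at 37 °C. Inhibition zone diameter measured in mm including the disc, triplicate, reported as mean ± SE.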

Staphylococcus aureus [14] = test: Antibacterial activity against Staphylococcus aureus ATCC 25923 assessed as diameter of zone of inhibition at 250 ug/disc after 24 hrs by disc diffusion method; details: ATCC 25923, 24 h, read-out: DIZ; method in brief: as §4
Enterococcus faecalis [15] = test: Antibacterial activity against Enterococcus faecalis ATCC 29212 assessed as diameter of zone of inhibition at 250 ug/disc after 24 hrs by disc diffusion method; details: ATCC 29212, 24 h, read-out: DIZ; method in brief: as §4
Bacillus cereus [16] = test: Antibacterial activity against Bacillus cereus ATCC 11778 assessed as diameter of zone of inhibition at 250 ug/disc after 24 hrs by disc diffusion method; details: ATCC 11778, 24 h, read-out: DIZ; method in brief: as §4
Candida albicans = test: Antifungal activity against Candida albicans ATCC 10231 assessed as diameter of zone of inhibition at 250 ug/disc after 48 hrs by disc diffusion method; details: ATCC 10231, 48 h, read-out: DIZ; method in brief: as §3
Pseudomonas aeruginosa [17] = test: Antibacterial activity against GIM-1 expressing Pseudomonas aeruginosa isolate 197 after 18 to 24 hrs by two-fold broth microdilution assay; method in brief: as §1
Acinetobacter baumannii = test: Antibacterial activity against SIM-1 expressing Acinetobacter baumannii isolate 170 after 18 to 24 hrs by two-fold broth microdilution assay; method in brief: as §2
Escherichia coli [18] = test: Antibacterial activity against […] expressing Escherichia coli isolate 235 after 18 to 24 hrs by two-fold broth microdilution assay; method in brief: as §2
Escherichia coli [19] = test: Antibacterial activity against TEM-1/SHV-12 expressing Escherichia coli isolate 237 after 18 to 24 hrs by two-fold broth microdilution assay; method in brief: as §2
Escherichia coli [20] = test: Antibacterial activity against […] expressing Escherichia coli isolate 4024 after 18 to 24 hrs by two-fold broth microdilution assay; method in brief: as §2
Aeromonas caviae [21] = test: Antibacterial activity against TEM-1/CTX-M-15 expressing Aeromonas caviae isolate 260 after 18 to 24 hrs by two-fold broth microdilution assay; method in brief: as §1
Aeromonas caviae [22] = test: Antibacterial activity against […] expressing Aeromonas caviae isolate 258 after 18 to 24 hrs by two-fold broth microdilution assay; method in brief: as §1
Aeromonas hydrophila [23] = test: Antibacterial activity against TEM-1/SHV-12 expressing Aeromonas hydrophila isolate 268 after 18 to 24 hrs by two-fold broth microdilution assay; method in brief: as §1
Kluyvera intermedia = test: Antibacterial activity against TEM-1/SHV-12/[…] expressing Enterobacter intermedius isolate 243 after 18 to 24 hrs by two-fold broth microdilution assay; method in brief: as §1
Enterobacter cloacae [24] = test: Antibacterial activity against CTX-15 expressing Enterobacter cloacae isolate 51 after 18 to 24 hrs by two-fold broth microdilution assay
Enterobacter cloacae [25] = test: Antibacterial activity against TEM-1/CTX-M-15 expressing Enterobacter cloacae isolate 62 after 18 to 24 hrs by two-fold broth microdilution assay
Enterobacter cloacae [26] = test: Antibacterial activity against TEM-1/SHV-12 expressing Enterobacter cloacae isolate 306 after 18 to 24 hrs by two-fold broth microdilution assay
Klebsiella pneumoniae [27] = test: Antibacterial activity against TEM-1/SHV-12 expressing Klebsiella pneumoniae isolate 303 after 18 to 24 hrs by two-fold broth microdilution assay; method in brief: as §1
[28] = test system: Stenotrophomonas maltophilia; test: Antibacterial activity against […] expressing Stenotrophomonas maltophilia isolate 125 after 18 to 24 hrs by two-fold broth microdilution assay; method in brief: as §1

## O/N=C/c1n(Cc2ccccc2)cc[n+]1Cc1ccccc1.[Br-]
Aeromonas hydrophila [1]
  MIC: 50 µg/mL
Pseudomonas aeruginosa [2]
  MIC: 62.5 µg/mL
Klebsiella pneumoniae [3]
  MIC: 42 µg/mL
Escherichia coli [4]
  MIC: 100 µg/mL
Clostridium perfringens [5]
  MIC: 25 µg/mL
Staphylococcus aureus [6]
  MIC: 12.5 µg/mL
Enterococcus faecalis [7]
  MIC: 12.5 µg/mL
Bacillus cereus [8]
  MIC: 75 µg/mL
Aspergillus fumigatus
  zone of inhibition at 250 µg/disc: 20.9 mm
Talaromyces funiculosus
  zone of inhibition at 250 µg/disc: 17.6 mm
Aeromonas hydrophila [9]
  zone of inhibition at 250 µg/disc: 17.1 mm
Pseudomonas aeruginosa [10]
  zone of inhibition at 250 µg/disc: 12.4 mm
Klebsiella pneumoniae [11]
  zone of inhibition at 250 µg/disc: 18.6 mm
Escherichia coli [12]
  zone of inhibition at 250 µg/disc: 14.2 mm
Clostridium perfringens [13]
  zone of inhibition at 250 µg/disc: 18.3 mm
Staphylococcus aureus [14]
  zone of inhibition at 250 µg/disc: 14.2 mm
Enterococcus faecalis [15]
  zone of inhibition at 250 µg/disc: 17.1 mm
Bacillus cereus [16]
  zone of inhibition at 250 µg/disc: 15.5 mm
Candida albicans
  zone of inhibition at 250 µg/disc: 20.9 mm

## CN(C)[C@@H]1C(O)=C(C(N)=O)C(=O)[C@@]2(O)C(O)=C3C(=O)c4c(O)cccc4[C@@](C)(O)[C@H]3C[C@@H]12 [TETRACYCLINE]
Pseudomonas aeruginosa [17]
  MIC: > 8 µg/mL
Acinetobacter baumannii
  MIC: 64 µg/mL (≈ 144 µM)
Escherichia coli [18]
  MIC: 32 µg/mL (≈ 72 µM)
Escherichia coli [19]
  MIC: 128 µg/mL (≈ 288 µM)
Escherichia coli [20]
  MIC: 16 µg/mL (≈ 36 µM)
Aeromonas caviae [21]
  MIC: 128 µg/mL (≈ 288 µM)
Aeromonas caviae [22]
  MIC: 64 µg/mL (≈ 144 µM)
Aeromonas hydrophila [23]
  MIC: 8 µg/mL (≈ 18 µM)
Kluyvera intermedia
  MIC: 16 µg/mL (≈ 36 µM)
Enterobacter cloacae [24]
  MIC: 64 µg/mL (≈ 144 µM)
Enterobacter cloacae [25]
  MIC: 16 µg/mL (≈ 36 µM)
Enterobacter cloacae [26]
  MIC: 16 µg/mL (≈ 36 µM)
Klebsiella pneumoniae [27]
  MIC: 256 µg/mL (≈ 576 µM)
[28]
  MIC: 128 µg/mL (≈ 288 µM)

## C[C@@H](O)[C@H]1C(=O)N2C(C(=O)O)=C(S[C@@H]3CN[C@H](C(=O)N(C)C)C3)[C@H](C)[C@H]12 [MEROPENEM]
Pseudomonas aeruginosa [17]
  MIC: > 8 µg/mL
Acinetobacter baumannii
  MIC: 16 µg/mL (≈ 41.7 µM)
Escherichia coli [18]
  MIC: 0.12 µg/mL (≈ 0.313 µM)
Escherichia coli [19]
  MIC: 1 µg/mL (≈ 2.61 µM)
Escherichia coli [20]
  MIC: 0.12 µg/mL (≈ 0.313 µM)
Aeromonas caviae [21]
  MIC: 1 µg/mL (≈ 2.61 µM)
Aeromonas caviae [22]
  MIC: 0.125 µg/mL (≈ 0.326 µM)
Aeromonas hydrophila [23]
  MIC: 0.06 µg/mL (≈ 0.156 µM)
Kluyvera intermedia
  MIC: 0.12 µg/mL (≈ 0.313 µM)
Enterobacter cloacae [24]
  MIC: 0.25 µg/mL (≈ 0.652 µM)
Enterobacter cloacae [25]
  MIC: 0.5 µg/mL (≈ 1.3 µM)
Enterobacter cloacae [26]
  MIC: 0.25 µg/mL (≈ 0.652 µM)
Klebsiella pneumoniae [27]
  MIC: 0.12 µg/mL (≈ 0.313 µM)
[28]
  MIC: 128 µg/mL (≈ 334 µM)

## O/N=C/c1nccn1-c1ccccc1
Aeromonas hydrophila [1]
  MIC: 50 µg/mL (≈ 267 µM)
Pseudomonas aeruginosa [2]
  MIC: 25 µg/mL (≈ 134 µM)
Klebsiella pneumoniae [3]
  MIC: 100 µg/mL (≈ 534 µM)
Escherichia coli [4]
  MIC: 50 µg/mL (≈ 267 µM)
Clostridium perfringens [5]
  MIC: 100 µg/mL (≈ 534 µM)
Staphylococcus aureus [6]
  MIC: 100 µg/mL (≈ 534 µM)
Enterococcus faecalis [7]
  MIC: 6.25 µg/mL (≈ 33.4 µM)
Bacillus cereus [8]
  MIC: 50 µg/mL (≈ 267 µM)
Aspergillus fumigatus
  zone of inhibition at 250 µg/disc: 19.5 mm
Talaromyces funiculosus
  zone of inhibition at 250 µg/disc: 17.9 mm
Aeromonas hydrophila [9]
  zone of inhibition at 250 µg/disc: 17.7 mm
Pseudomonas aeruginosa [10]
  zone of inhibition at 250 µg/disc: 15.8 mm
Klebsiella pneumoniae [11]
  zone of inhibition at 250 µg/disc: 17.2 mm
Escherichia coli [12]
  zone of inhibition at 250 µg/disc: 17.8 mm
Clostridium perfringens [13]
  zone of inhibition at 250 µg/disc: 16.5 mm
Staphylococcus aureus [14]
  zone of inhibition at 250 µg/disc: 10.1 mm
Enterococcus faecalis [15]
  zone of inhibition at 250 µg/disc: 15.7 mm
Bacillus cereus [16]
  zone of inhibition at 250 µg/disc: 15.4 mm
Candida albicans
  zone of inhibition at 250 µg/disc: 16.4 mm

## O=C(O)c1cn(C2CC2)c2cc(N3CCNCC3)c(F)cc2c1=O [CIPROFLOXACIN]
Pseudomonas aeruginosa [17]
  MIC: > 4 µg/mL
Acinetobacter baumannii
  MIC: 0.5 µg/mL (≈ 1.51 µM)
Aeromonas caviae [21]
  MIC: 1 µg/mL (≈ 3.02 µM)
Aeromonas caviae [22]
  MIC: 0.5 µg/mL (≈ 1.51 µM)
Aeromonas hydrophila [23]
  MIC: 2 µg/mL (≈ 6.04 µM)
Kluyvera intermedia
  MIC: 0.5 µg/mL (≈ 1.51 µM)
Klebsiella pneumoniae [27]
  MIC: 2 µg/mL (≈ 6.04 µM)
